Measured values gathered from unrelated publications.
Lines come from different studies, so protocols differ.
Target: Serine/threonine-protein kinase Nek7 (NEK7, Homo sapiens, UniProt Q8TDX7)

| SMILES | effect on | action | technique | cell line | tested at | endpoint | value |
| --- | --- | --- | --- | --- | --- | --- | --- |
| Nc1ncnc2occ(-c3ccc(NC(=O)Nc4cc(C(F)(F)F)ccc4F)cc3)c12 | cell-free assay | inhibitor | – | – | 20 µM | remaining signal | 4% |
| CCC1(CC)NC(=O)c2c(c3ccc(Cl)c(Cl)c3n2C)C1C#N (stereo not drawn) | thermal stability | – | DSF | – | 10 µM | ΔTm | -0.4 °C |
| Cc1sc(C(=O)NC2COC2)cc1-n1cc(NC(=O)Nc2c(F)cccc2Cl)cn1 | enzyme activity | inhibitor | – | – | 10 µM | remaining activity | 100% |
| CC/C(=N\NC(=O)NCc1cccc(O)c1)c1ccc(O)c(C)c1O | enzyme activity | inhibitor | – | – | 0.1 µM | inhibition | 6.5% |
| CN1CCC2(CC1)NC(=O)c1c(c3ccc(Cl)c(Cl)c3n1C)C2C#N (racemic) | thermal stability | – | DSF | – | 10 µM | ΔTm | -0.4 °C |
| CCN1CCN(Cc2ccc(NC(=O)c3ccc(C)c(Oc4ccnc5[nH]ccc45)c3)cc2C(F)(F)F)CC1 | target engagement in cells | inhibitor | chemoproteomics | A-375 | 5 µM | inhibition | 0.277% |
| CNC(=O)c1cc(Oc2ccc(NC(=O)Nc3ccc(Cl)c(C(F)(F)F)c3)cc2)ccn1 | enzyme activity | inhibitor | – | – | 10 µM | inhibition | -7% |
| CC(C)(C)c1nc2c(s1)c1nc(N)ncc1c1ccc(NS(=O)(=O)c3c(F)cccc3F)c(F)c12 | enzyme activity | inhibitor | radiometric | – | 1 µM | remaining activity | 27% |
| Cc1ccc(C(=O)Nc2ccc(CN3CCN(C)CC3)c(C(F)(F)F)c2)cc1C#Cc1cnc2cccnn12 | enzyme activity | inhibitor | – | – | 23.5 nM | remaining activity | 93% |
| Clc1ccc(Nc2nnc(Cc3ccncc3)c3ccccc23)cc1 | cell-free assay | – | – | – | 0.5 µM | remaining signal | 96.8% |
| CCN(CC)c1ccc(C2=NNC(=O)CC2C)cc1[N+](=O)[O-] (stereo not drawn) | enzyme activity | inhibitor | – | – | 10 µM | remaining activity | 107% |
| CCOC(=O)c1cc2cc(-c3cc(C(=O)NCc4ccc(C(=O)O)cc4)nn3C)ccc2[nH]1 | cell-free assay | – | competition with immobilised ligand | – | 0.1 µM | remaining binding | 100% |
| Cn1c2c(c3ccc(Cl)c(Cl)c31)C(C#N)C1(CCOCC1)NC2=O (stereo not drawn) | thermal stability | – | DSF | – | 10 µM | ΔTm | -0.5 °C |
| CC(C)(O)[C@H]1CC[C@H](Nc2ccc3ncc(-c4cccc(C(F)(F)F)c4)n3n2)CC1 | enzyme activity | inhibitor | – | – | 1 µM | remaining activity | 93.6% |
| CC(C)(O)c1cncc(-c2nc3ccc(F)cc3n2C2CC2)c1 | cell-free assay | – | competition with immobilised ligand | – | 1 µM | remaining binding | 100% |
| CCCCNc1ncc2c(-c3ccc(F)cc3)nn(C[C@H]3CC[C@H](N)CC3)c2n1 | target engagement in cells | inhibitor | chemoproteomics | – | 20 mM | inhibition | 6.6% |
| N#CC1c2c([nH]c3c(Cl)c(Cl)ccc23)C(=O)NC12CCCCC2 (racemic) | thermal stability | – | DSF | – | 10 µM | ΔTm | 0.2 °C |
| CO[C@@H](C)c1c(Nc2ccc([C@@H](N(C)C(=O)C3CCS(=O)(=O)CC3)C(F)(F)F)cc2)cnc2cc(Cl)nn12 | cell-free assay | – | competition with immobilised ligand | – | 1 µM | remaining binding | 91% |
| CCCS(=O)(=O)Nc1ccc(F)c(C(=O)c2c[nH]c3ncc(-c4ccc(Cl)cc4)cc23)c1F | enzyme activity | inhibitor | – | – | 1 µM | inhibition | < 10% |
| CCCCN(CCCC)C(=O)CN1C[C@H](c2cc(OC)c3c(c2)OCO3)[C@@H](C(=O)O)[C@@H]1CC(C)(C)CCC | cell-free assay | – | competition with immobilised ligand | – | 1 µM | remaining binding | 100% |
| Cc1ccc(Nc2nccc(N(C)c3ccc4c(C)n(C)nc4c3)n2)cc1S(N)(=O)=O | enzyme activity | inhibitor | – | – | 0.3 µM | inhibition | -6% |
| O=C1NC(c2ccccn2)Sc2ccccc21 (stereo not drawn) | cell-free assay | – | competition with immobilised ligand | – | 1 µM | remaining binding | 68% |
| CCN(CC)CCNC(=O)c1c(C)[nH]c(/C=C2\C(=O)Nc3ccc(F)cc32)c1C | enzyme activity | inhibitor | – | – | 10 µM | inhibition | -6% |
| CCOc1cc(-c2nncn2C)ccc1Nc1ncc2cc(C)nc(NCC(C)(C)C)c2n1 | enzyme activity | inhibitor | FRET | – | 1 µM | inhibition | < 15% |
| Cc1c(C(=O)O)cc(-c2ccc(C3CCNCC3)cc2)c2ccc(-c3ccc(C(F)(F)F)cc3)cc12 | binding | – | competition with immobilised ligand | – | 1 µM | remaining binding | 100% |
| O=C(Nc1cnn(-c2csc(C(=O)NC3COC3)c2)c1)Nc1c(F)cccc1Cl | enzyme activity | inhibitor | – | – | 5 µM | remaining activity | 88.1% |
| C[C@@]1(Cc2ccc(C#N)cc2)C(=O)N(c2cc(Cl)cc(Cl)c2)c2ncc(C(=O)NC3(c4nc(C5CCC5)no4)CC3)n21 | cell-free assay | – | competition with immobilised ligand | – | 1 µM | remaining binding | 100% |
| CS(=O)(=O)CCNCc1ccc(-c2ccc3ncnc(Nc4ccc(OCc5cccc(F)c5)c(Cl)c4)c3c2)o1 | cell-free assay | – | – | – | 0.5 µM | remaining signal | 98.7% |
| Cn1c2c(Cl)c(Cl)ccc2c2cn[nH]c(=O)c21 | thermal stability | – | DSF | – | 10 µM | ΔTm | 0 °C |
| CN([C@@H]1CCc2c(CC(=O)O)c3cc(S(C)(=O)=O)ccc3n2C1)S(=O)(=O)c1ccc(F)cc1 | cell-free assay | – | competition with immobilised ligand | – | 1 µM | remaining binding | 98% |
